One block for each compound: values may come before it. Non-standard residues stand in square brackets, D forms with d. Residues, ends and D or L forms follow the SMILES beside them. No end group written: not given here. *: point of attachment. FITC = O=C1OC2(c3ccc(O)cc3Oc3cc(O)ccc32)c2ccc(NC(=S)*)cc21; βAla = NCCC(=O)O
Experiments:
[1] = molecular target: MBP‐AAA‐AF9 AHD Q336C/A502C (Homo sapiens, UniProt P42568, A502C/Q361C); experiment: Fluorescence polarization direct binding, MBP-AAA-AF9 AHD Q336C/A502C
Procedure, shortened: (§1)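 Fusion protein expressed at 18°C in Rosetta (DE3) cells in TB medium. Cells were lysed by sonication in 50 mM Tris 7.4, 150 mM NaCl, 10% glycerol, 20 mM imidazole, 3 mM TCEP. Protein was captured on Ni-NTA, eluted with a 50–250 mM imidazole gradient, TEV-treated overnight (1:100 w/w), then run on Superdex 200 SEC. Stored at −80°C in 25 mM Tris 7.4, 150 mM NaCl, 1 mM TCEP.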

MBP‐RITK‐AF9 AHD = molecular target: T1, MBP‐RITK‐AF9 AHD (Homo sapiens, UniProt P42568); experiment: Fluorescence polarization direct binding, MBP-RITK-AF9 AHD
T1 sequence (P42568 500-568): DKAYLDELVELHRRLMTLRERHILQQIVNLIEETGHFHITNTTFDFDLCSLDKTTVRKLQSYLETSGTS
Procedure, shortened: as §1

MBP‐GS‐AF9 AHD = molecular target: T2, MBP‐GS‐AF9 AHD (Homo sapiens, UniProt P42568); experiment: Fluorescence polarization direct binding, MBP-GS-AF9 AHD
T2 sequence (P42568 500-568): T1 sequence (P42568 500-568)
Procedure, shortened: as §1

[2] = molecular target: MBP‐AAAA‐AF9 AHD Q336C/K501C (Homo sapiens, UniProt P42568, Q361C); experiment: Fluorescence polarization direct binding, MBP-AAAA-AF9 AHD Q336C/K501C
Procedure, shortened: as §1

MBP‐AAAA‐AF9 AHD = molecular target: T3, MBP‐AAAA‐AF9 AHD (Homo sapiens, UniProt P42568); experiment: Fluorescence polarization direct binding, MBP-AAAA-AF9 AHD
T3 sequence (P42568 500-568): T1 sequence (P42568 500-568)

MBP‐AAA‐AF9 AHD = molecular target: T4, MBP‐AAA‐AF9 AHD (Homo sapiens, UniProt P42568); experiment: Fluorescence polarization direct binding, MBP-AAA-AF9 AHD
T4 sequence (P42568 500-568): T1 sequence (P42568 500-568)

AF9 AHD = conditions: cited from earlier work; for interaction sites within the DOT1L sequence: ref Kuntimaddi et al., 2015
ENL AHD = conditions: ref Kabra & Bushweller, 2022; cited from earlier work
[3] = molecular target: DOT1L (879–888 aa) derived fluorescent labeled peptide; experiment: fluorescence polarisation
[4] = molecular target: AF4 (761–770 aa) derived fluorescent labeled peptide (UniProt P51825); experiment: fluorescence polarisation

Compound: CC[C@H](C)[C@H](NC(=O)[C@H](CCCCN)NC(=O)[C@@H](NC(=O)[C@H](CCSC)NC(=O)[C@H](CC(C)C)NC(=O)CCNC(=O)CCNC(=O)[C@H](CCCCNC(=S)Nc1ccc2c(c1)C(=O)OC21c2ccc(O)cc2Oc2cc(O)ccc21)NC(C)=O)C(C)C)C(=O)N[C@H](C(=O)N[C@@H](CC(C)C)C(=O)N[C@@H](CC(=O)O)C(=O)N[C@@H](CC(C)C)C(=O)N[C@@H](CC(C)C)C(N)=O)[C@@H](C)O [AF4 (761–770 aa)] (Ac-K(FITC)[βAla][βAla]LMVKITLDLL-NH2)
Kd [1]: 3.49 ± 0.18 nM | Kd (MBP‐RITK‐AF9 AHD): 1.31 ± 0.05 nM | Kd (MBP‐GS‐AF9 AHD): 3.7 ± 0.94 nM | Kd [2]: 1.26 ± 0.11 nM

Compound: CC[C@H](C)[C@H](NC(=O)[C@H](CO)NC(=O)[C@@H](NC(=O)[C@@H]1CCCN1C(=O)[C@H](CC(C)C)NC(=O)CCNC(=O)CCNC(=O)[C@H](CCCCNC(=S)Nc1ccc2c(c1)C(=O)OC21c2ccc(O)cc2Oc2cc(O)ccc21)NC(C)=O)C(C)C)C(=O)N1CCC[C@H]1C(=O)N[C@@H](CC(C)C)C(=O)N[C@@H](C)C(=O)N[C@@H](CO)C(=O)N[C@H](C(N)=O)C(C)C [DOT1L (879–888 aa)] (Ac-K(FITC)[βAla][βAla]LPVSIPLASV-NH2)
Kd [1]: 20.9 ± 2.59 nM | Kd (MBP‐RITK‐AF9 AHD): 7.86 ± 0.76 nM | Kd (MBP‐AAAA‐AF9 AHD): 15.6 ± 1.93 nM | Kd (MBP‐GS‐AF9 AHD): 17.9 ± 3.49 nM | Kd (MBP‐AAA‐AF9 AHD): 8.79 ± 0.41 nM | Kd [2]: 10.7 ± 2.84 nM

Compound: AF4 peptide: AF4 peptide of prior reports (LMVKITLDLL; also: fluorescent label, dye and position not given here)
affinity for AF9 AHD relative to DOT1L peptide (AF9 AHD; prior reports, ref Kabra & Bushweller, 2022, Shen et al., 2013): higher affinity

Compound: BCOR peptide (1176–1228): longer BCOR peptide (1176–1228) (TNSSSNHLEDPHYSELTNLKVCIELTGLHPKKQRHLLHLRERWEQQVSAADGK; UniProt Q6W2J9 1176-1228, looked up, fragment)
binding affinity compared with short peptide (1176–1207) (ENL AHD): higher binding affinity | binding affinity compared with short peptide (1176–1207) (AF9 AHD; AF9 AHD, ref Kabra & Bushweller, 2022): higher binding affinity

Compound: LELQISIVEL [LELQISIVEL (638–647)]
interaction sites within the DOT1L sequence (AF9 AHD): interaction sites

Compound: LPISIPLSTV [LPISIPLSTV (865–874)]
binding site for the AHD (AF9 AHD; mapped 10-amino acid DOT1L peptide, ref Grigsby et al., 2021, Shen et al., 2013): binding site for the AHD

Compound: LPVSIPLASV [LPVSIPLASV (879–888)]
interaction sites within the DOT1L sequence (AF9 AHD): interaction sites

Kd [3]: 15.6 nM
Compound: MBP‐AAAA‐AF9 AHD (from UniProt P42568 500-568) (domain or fragment)

Kd [3]: 10.7 nM | Kd [4]: 1.26 nM
Compound: MBP‐AAAA‐AF9 AHD Q336C/K501C (from UniProt P42568 500-568) (domain or fragment)

Kd [3]: 8.79 nM
Compound: MBP‐AAA‐AF9 AHD (from UniProt P42568 500-568) (domain or fragment)

Kd [3]: 20.9 nM
Compound: MBP‐AAA‐AF9 AHD Q336C/A502C (from UniProt P42568 500-568) (domain or fragment)

Kd [3]: 17.9 nM
Compound: MBP‐GS‐AF9 AHD (from UniProt P42568 500-568) (domain or fragment)

Kd [3]: 7.86 nM | Kd [4]: 1.31 nM
Compound: MBP‐RITK‐AF9 AHD (from UniProt P42568 500-568) (domain or fragment)
